Results: ChEMBL document CHEMBL5058577, “EUbOPEN Chemogenomics Library 2 (Multiplex)” (2022)

Test system: Fibroblast
Experiment: Multiplex assay against human fibroblast
Format: toxicity, cell-based
In short: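 Phenotypes for tubulin, mitochondrial mass and membrane permeability are expressed as per cents of healthy-nucleus cells. Cells were stained live at seeding with Hoechst33342, BioTracker Green Microtubule Cytoskeleton Dye, MitoTracker Red and Annexin V Alexa Fluor 680, then imaged after compound addition on a CQ1 microscope at 37°C and 5% CO2. Machine-learning gating in CellPathfinder separated Hoechst high-intensity objects from normal cells, divided normal cells by nuclear state (healthy, pyknosed, fragmented) and divided pyknosed cells into mitotic or apoptotic.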

[1] = 12 h, 1 µM, compound concentration 1 uM, replicate 1
[2] = 12 h, 1 µM, compound concentration 1 uM, replicate 2
[3] = 12 h, 10 µM, compound concentration 10 uM, replicate 1
[4] = 12 h, 10 µM, compound concentration 10 uM, replicate 2
[5] = 24 h, 1 µM, compound concentration 1 uM, replicate 1
[6] = 24 h, 1 µM, compound concentration 1 uM, replicate 2
[7] = 24 h, 10 µM, compound concentration 10 uM, replicate 1
[8] = 24 h, 10 µM, compound concentration 10 uM, replicate 2
[9] = 48 h, 1 µM, compound concentration 1 uM, replicate 1
[10] = 48 h, 1 µM, compound concentration 1 uM, replicate 2
[11] = 48 h, 10 µM, compound concentration 10 uM, replicate 1
[12] = 48 h, 10 µM, compound concentration 10 uM, replicate 2

COc1cc(NC(=O)CCN2CCC(OC(=O)Nc3ccccc3-c3ccccc3)CC2)c(Cl)cc1CNC[C@H](O)c1ccc(O)c2[nH]c(=O)ccc12 [BATEFENTEROL]
Population Apoptotic (%) [1]: 53%
Population Fragmented Nuclei (%) [1]: 25%
Population Healthy Nuclei (%) [1]: 58%
Population Hoechst High Intensity Objects (%) [1]: 2%
Population Membrane Permeable-Phenotype (%) [1]: 0%
Population Mitochondria Different-Phenotype (%) [1]: 13%
Population Mitotic Cells (%) [1]: 46%
Population Normal (%) [1]: 97%
Population Pyknosed Nuclei (%) [1]: 15%
Population Tubulin-Different-Phenotype (%) [1]: 42%
Total Cell Count [1]: 181
Population Apoptotic (%) [2]: 37%
Population Healthy Nuclei (%) [2]: 54%
Population Hoechst High Intensity Objects (%) [2]: 3%
Population Membrane Permeable-Phenotype (%) [2]: 3%
Population Mitochondria Different-Phenotype (%) [2]: 7%
Population Mitotic Cells (%) [2]: 62%
Population Normal (%) [2]: 96%
Population Pyknosed Nuclei (%) [2]: 20%
Population Tubulin-Different-Phenotype (%) [2]: 50%
Total Cell Count [2]: 124
Population Apoptotic (%) [3]: 46%
Population Fragmented Nuclei (%) [3]: 24%
Population Healthy Nuclei (%) [3]: 59%
Population Hoechst High Intensity Objects (%) [3]: 2%
Population Membrane Permeable-Phenotype (%) [3]: 0%
Population Mitochondria Different-Phenotype (%) [3]: 22%
Population Mitotic Cells (%) [3]: 53%
Population Normal (%) [3]: 97%
Population Pyknosed Nuclei (%) [3]: 16%
Population Tubulin-Different-Phenotype (%) [3]: 63%
Total Cell Count [3]: 199
Population Apoptotic (%) [4]: 41%
Population Fragmented Nuclei (%) [4]: 44%
Population Healthy Nuclei (%) [4]: 41%
Population Membrane Permeable-Phenotype (%) [4]: 1%
Population Mitochondria Different-Phenotype (%) [4]: 23%
Population Mitotic Cells (%) [4]: 58%
Population Pyknosed Nuclei (%) [4]: 13%
Population Tubulin-Different-Phenotype (%) [4]: 84%
Total Cell Count [4]: 128
Population Apoptotic (%) [5]: 55%
Population Fragmented Nuclei (%) [5]: 21%
Population Healthy Nuclei (%) [5]: 62%
Population Hoechst High Intensity Objects (%) [5]: 1%
Population Membrane Permeable-Phenotype (%) [5]: 0%
Population Mitochondria Different-Phenotype (%) [5]: 7%
Population Mitotic Cells (%) [5]: 44%
Population Normal (%) [5]: 98%
Population Pyknosed Nuclei (%) [5]: 15%
Population Tubulin-Different-Phenotype (%) [5]: 39%
Total Cell Count [5]: 174
Population Apoptotic (%) [6]: 50%
Population Fragmented Nuclei (%) [6]: 26%
Population Healthy Nuclei (%) [6]: 59%
Population Hoechst High Intensity Objects (%) [6]: 2%
Population Membrane Permeable-Phenotype (%) [6]: 3%
Population Mitochondria Different-Phenotype (%) [6]: 10%
Population Mitotic Cells (%) [6]: 50%
Population Normal (%) [6]: 97%
Population Pyknosed Nuclei (%) [6]: 14%
Population Tubulin-Different-Phenotype (%) [6]: 57%
Total Cell Count [6]: 131
Population Apoptotic (%) [7]: 51%
Population Fragmented Nuclei (%) [7]: 35%
Population Healthy Nuclei (%) [7]: 53%
Population Hoechst High Intensity Objects (%) [7]: 0%
Population Membrane Permeable-Phenotype (%) [7]: 0%
Population Mitochondria Different-Phenotype (%) [7]: 34%
Population Mitotic Cells (%) [7]: 48%
Population Normal (%) [7]: 99%
Population Pyknosed Nuclei (%) [7]: 11%
Population Tubulin-Different-Phenotype (%) [7]: 63%
Total Cell Count [7]: 247
Population Apoptotic (%) [8]: 81%
Population Fragmented Nuclei (%) [8]: 46%
Population Healthy Nuclei (%) [8]: 45%
Population Hoechst High Intensity Objects (%) [8]: 1%
Population Membrane Permeable-Phenotype (%) [8]: 1%
Population Mitochondria Different-Phenotype (%) [8]: 14%
Population Mitotic Cells (%) [8]: 18%
Population Normal (%) [8]: 98%
Population Pyknosed Nuclei (%) [8]: 8%
Population Tubulin-Different-Phenotype (%) [8]: 80%
Total Cell Count [8]: 136
Population Apoptotic (%) [9]: 62%
Population Fragmented Nuclei (%) [9]: 23%
Population Healthy Nuclei (%) [9]: 54%
Population Hoechst High Intensity Objects (%) [9]: 3%
Population Membrane Permeable-Phenotype (%) [9]: 0%
Population Mitochondria Different-Phenotype (%) [9]: 18%
Population Mitotic Cells (%) [9]: 37%
Population Normal (%) [9]: 96%
Population Pyknosed Nuclei (%) [9]: 22%
Population Tubulin-Different-Phenotype (%) [9]: 53%
Total Cell Count [9]: 185
Population Apoptotic (%) [10]: 66%
Population Fragmented Nuclei (%) [10]: 29%
Population Healthy Nuclei (%) [10]: 56%
Population Membrane Permeable-Phenotype (%) [10]: 4%
Population Mitochondria Different-Phenotype (%) [10]: 14%
Population Mitotic Cells (%) [10]: 33%
Population Pyknosed Nuclei (%) [10]: 14%
Population Tubulin-Different-Phenotype (%) [10]: 70%
Total Cell Count [10]: 130
Population Apoptotic (%) [11]: 74%
Population Fragmented Nuclei (%) [11]: 22%
Population Healthy Nuclei (%) [11]: 54%
Population Hoechst High Intensity Objects (%) [11]: 1%
Population Membrane Permeable-Phenotype (%) [11]: 0%
Population Mitochondria Different-Phenotype (%) [11]: 45%
Population Mitotic Cells (%) [11]: 25%
Population Normal (%) [11]: 98%
Population Pyknosed Nuclei (%) [11]: 22%
Population Tubulin-Different-Phenotype (%) [11]: 77%
Total Cell Count [11]: 213
Population Apoptotic (%) [12]: 88%
Population Fragmented Nuclei (%) [12]: 45%
Population Healthy Nuclei (%) [12]: 48%
Population Hoechst High Intensity Objects (%) [12]: 0%
Population Membrane Permeable-Phenotype (%) [12]: 1%
Population Mitochondria Different-Phenotype (%) [12]: 15%
Population Mitotic Cells (%) [12]: 11%
Population Normal (%) [12]: 99%
Population Pyknosed Nuclei (%) [12]: 6%
Population Tubulin-Different-Phenotype (%) [12]: 76%
Total Cell Count [12]: 144
